Assay results as given in ChEMBL document CHEMBL2040727, “Substituted thiazoles VI. Synthesis and antitumor activity of new 2-acetamido- and 2 or 3-propanamido-thiazole analogs” (2012).

Legend:
Format in all cases: functional
[1] = tested on: MOLT-4; assay: Growth inhibition of human MOLT4 cells at 10 uM after 48 hrs by coulter counter analysis; conditions: MOLT-4, 48 h, read-out: GI
How it was run: (§1)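 Single-dose NCI 60-line panel screen of test compounds. Cells grown in RPMI 1640 with 10% FBS. Compounds dissolved in DMSO, then diluted in phosphate buffer saline (final DMSO below 1%). Wells run in duplicate at 6 × 10⁴ cells/ml. Controls held PBS and DMSO at matching dilutions. Incubation 48 h at 37 °C under humidified 5% CO2. Cells diluted tenfold in saline and counted by Coulter counter. Percent growth inhibition taken from mean-graph of treated-cell growth.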

[2] = tested on: RPMI-8226; assay: Growth inhibition of human RPMI8226 cells at 10 uM after 48 hrs by coulter counter analysis; conditions: RPMI-8226, 48 h, read-out: GI; how it was run: as §1
[3] = tested on: SR; assay: Growth inhibition of human SR cells at 10 uM after 48 hrs by coulter counter analysis; conditions: read-out: GI
How it was run: (§2)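 Single-dose screen in the NCI 60 cell line panel. Cells grown in RPMI 1640 with 10% FBS. Compounds dissolved in DMSO and diluted in phosphate buffered saline, final DMSO under 1%. Duplicate wells seeded from culture at 6 × 10⁴ cells/ml. Incubated 48 h at 37 °C, humidified, 5% CO2. Cells diluted tenfold in saline and Coulter-counted. Percent growth inhibition computed against PBS/DMSO controls.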

[4] = tested on: A549; assay: Growth inhibition of human A549/ATCC cells at 10 uM after 48 hrs by coulter counter analysis; conditions: A549, 48 h, read-out: GI; how it was run: as §1
[5] = tested on: NCI-H226; assay: Growth inhibition of human NCI-H226 cells at 10 uM after 48 hrs by coulter counter analysis; conditions: NCI-H226, 48 h, read-out: GI; how it was run: as §1
[6] = tested on: NCI-H322M; assay: Growth inhibition of human NCI-H322M cells at 10 uM after 48 hrs by coulter counter analysis; conditions: read-out: GI; how it was run: as §1
[7] = tested on: NCI-H460; assay: Growth inhibition of human NCI-H460 cells at 10 uM after 48 hrs by coulter counter analysis; conditions: NCI-H460, 48 h, read-out: GI; how it was run: as §1
[8] = tested on: COLO 205; assay: Growth inhibition of human COLO205 cells at 10 uM after 48 hrs by coulter counter analysis; conditions: COLO 205, 48 h, read-out: GI; how it was run: as §1
[9] = tested on: HCC 2998; assay: Growth inhibition of human HCC2998 cells at 10 uM after 48 hrs by coulter counter analysis; conditions: HCC 2998, 48 h, read-out: GI; how it was run: as §1
[10] = tested on: HCT-116; assay: Growth inhibition of human HCT116 cells at 10 uM after 48 hrs by coulter counter analysis; conditions: HCT-116, 48 h, read-out: GI; how it was run: as §1
[11] = tested on: HCT-15; assay: Growth inhibition of human HCT15 cells at 10 uM after 48 hrs by coulter counter analysis; conditions: HCT-15, 48 h, read-out: GI; how it was run: as §1
[12] = tested on: HT-29; assay: Growth inhibition of human HT-29 cells at 10 uM after 48 hrs by coulter counter analysis; conditions: HT-29, 48 h, read-out: GI; how it was run: as §1
[13] = tested on: KM12; assay: Growth inhibition of human KM12 cells at 10 uM after 48 hrs by coulter counter analysis; conditions: KM12, 48 h, read-out: GI; how it was run: as §1
[14] = tested on: SW-620; assay: Growth inhibition of human SW620 cells at 10 uM after 48 hrs by coulter counter analysis; conditions: SW-620, 48 h, read-out: GI; how it was run: as §2
[15] = tested on: SF-268; assay: Growth inhibition of human SF268 cells at 10 uM after 48 hrs by coulter counter analysis; conditions: SF-268, 48 h, read-out: GI; how it was run: as §1
[16] = tested on: SF-539; assay: Growth inhibition of human SF539 cells at 10 uM after 48 hrs by coulter counter analysis; conditions: SF-539, 48 h, read-out: GI; how it was run: as §1
[17] = tested on: SNB-75; assay: Growth inhibition of human SNB75 cells at 10 uM after 48 hrs by coulter counter analysis; conditions: SNB-75, 48 h, read-out: GI; how it was run: as §2
[18] = tested on: LOX IMVI; assay: Growth inhibition of human LOXIMVI cells at 10 uM after 48 hrs by coulter counter analysis; conditions: read-out: GI; how it was run: as §1
[19] = tested on: M14; assay: Growth inhibition of human M14 cells at 10 uM after 48 hrs by coulter counter analysis; conditions: M14, 48 h, read-out: GI; how it was run: as §1
[20] = tested on: MDA-MB-435; assay: Growth inhibition of human MDA-MB-435 cells at 10 uM after 48 hrs by coulter counter analysis; conditions: MDA-MB-435, 48 h, read-out: GI; how it was run: as §1
[21] = tested on: SK-MEL-28; assay: Growth inhibition of human SK-MEL-28 cells at 10 uM after 48 hrs by coulter counter analysis; conditions: SK-MEL-28, 48 h, read-out: GI; how it was run: as §1
[22] = tested on: SK-MEL-5; assay: Growth inhibition of human SK-MEL-5 cells at 10 uM after 48 hrs by coulter counter analysis; conditions: SK-MEL-5, 48 h, read-out: GI; how it was run: as §1
[23] = tested on: IGROV-1; assay: Growth inhibition of human IGROV1 cells at 10 uM after 48 hrs by coulter counter analysis; conditions: IGROV-1, 48 h, read-out: GI; how it was run: as §1
[24] = tested on: OVCAR-4; assay: Growth inhibition of human OVCAR4 cells at 10 uM after 48 hrs by coulter counter analysis; conditions: OVCAR-4, 48 h, read-out: GI; how it was run: as §1
[25] = Growth inhibition of human NCI-ADR-RES cells at 10 uM after 48 hrs by coulter counter analysis; conditions: read-out: GI; how it was run: as §1
[26] = tested on: 786-0; assay: Growth inhibition of human 786-0 cells at 10 uM after 48 hrs by coulter counter analysis; conditions: 786-0, 48 h, read-out: GI; how it was run: as §1
[27] = tested on: ACHN; assay: Growth inhibition of human ACHN cells at 10 uM after 48 hrs by coulter counter analysis; conditions: read-out: GI; how it was run: as §1
[28] = tested on: CAKI-1; assay: Growth inhibition of human Caki1 cells at 10 uM after 48 hrs by coulter counter analysis; conditions: CAKI-1, 48 h, read-out: GI; how it was run: as §1
[29] = tested on: RXF 393; assay: Growth inhibition of human RXF393 cells at 10 uM after 48 hrs by coulter counter analysis; conditions: RXF 393, 48 h, read-out: GI; how it was run: as §1
[30] = tested on: PC-3; assay: Growth inhibition of human PC3 cells at 10 uM after 48 hrs by coulter counter analysis; conditions: PC-3, 48 h, read-out: GI; how it was run: as §1
[31] = tested on: DU-145; assay: Growth inhibition of human DU145 cells at 10 uM after 48 hrs by coulter counter analysis; conditions: DU-145, 48 h, read-out: GI; how it was run: as §1
[32] = tested on: MCF7; assay: Growth inhibition of human MCF7 cells at 10 uM after 48 hrs by coulter counter analysis; conditions: MCF7, 48 h, read-out: GI; how it was run: as §1
[33] = tested on: MDA-MB-231; assay: Growth inhibition of human MDA-MB-231 cells at 10 uM after 48 hrs by coulter counter analysis; conditions: MDA-MB-231, 48 h, read-out: GI; how it was run: as §1
[34] = Growth inhibition of human Hs 578T cells at 10 uM after 48 hrs by coulter counter analysis; conditions: read-out: GI; how it was run: as §1
[35] = tested on: CCRF-CEM; assay: Growth inhibition of human CCRF-CEM cells at 10 uM after 48 hrs by coulter counter analysis; conditions: read-out: GI; how it was run: as §1
[36] = tested on: NCI-H522; assay: Growth inhibition of human NCI-H522 cells at 10 uM after 48 hrs by coulter counter analysis; conditions: NCI-H522, 48 h, read-out: GI; how it was run: as §1

| SMILES | inhibition of growth at 10 µM [1] | inhibition of growth at 10 µM [2] | inhibition of growth at 10 µM [3] | inhibition of growth at 10 µM [4] | inhibition of growth at 10 µM [5] | inhibition of growth at 10 µM [6] | inhibition of growth at 10 µM [7] | inhibition of growth at 10 µM [8] | inhibition of growth at 10 µM [9] | inhibition of growth at 10 µM [10] | inhibition of growth at 10 µM [11] | inhibition of growth at 10 µM [12] | inhibition of growth at 10 µM [13] | inhibition of growth at 10 µM [14] | inhibition of growth at 10 µM [15] | inhibition of growth at 10 µM [16] | inhibition of growth at 10 µM [17] | inhibition of growth at 10 µM [18] | inhibition of growth at 10 µM [19] | inhibition of growth at 10 µM [20] | other results |
| --- | --- | --- | --- | --- | --- | --- | --- | --- | --- | --- | --- | --- | --- | --- | --- | --- | --- | --- | --- | --- | --- |
| O=C(CCCl)Nc1nc(-c2ccccc2)cs1 | 40.7% | 93.1% | 65.4% | 53.1% | 29.3% | 29.2% | 63.6% | 55.6% | 15.8% | 78.3% | 73% | 76.1% | 52.6% | 70.7% | 63% | 81.5% | 60.6% | 47.8% | 52.7% | 68.2% | inhibition of growth at 10 µM [21]: 19.4%; inhibition of growth at 10 µM [22]: 48.9%; inhibition of growth at 10 µM [23]: 50%; inhibition of growth at 10 µM [24]: 24.8%; inhibition of growth at 10 µM [25]: 59.6%; inhibition of growth at 10 µM [26]: 36.7%; inhibition of growth at 10 µM [27]: 50.7%; inhibition of growth at 10 µM [28]: 69.3%; inhibition of growth at 10 µM [29]: 80.4%; inhibition of growth at 10 µM [30]: 57.9%; inhibition of growth at 10 µM [31]: 89.8%; inhibition of growth at 10 µM [32]: 75.9%; inhibition of growth at 10 µM [33]: 53.5%; inhibition of growth at 10 µM [34]: < 10%; inhibition of growth at 10 µM [35]: 92.7% |
| O=C(CCN1CCN(c2ccccc2)CC1)Nc1nc(-c2ccccc2)cs1 | 37.9% | 16.8% | 19.9% | 17.9% | 26.6% | 13% | 11.3% | < 10% | < 10% | 41.7% | 20.6% | < 10% | 10.7% | 10.9% | 22.3% | 15.4% | 28.6% | 25.7% | < 10% | 13.4% | inhibition of growth at 10 µM [36]: 21.3%; inhibition of growth at 10 µM [21]: < 10%; inhibition of growth at 10 µM [22]: 52.5%; inhibition of growth at 10 µM [23]: 33.5%; inhibition of growth at 10 µM [24]: 36.2%; inhibition of growth at 10 µM [25]: 34.6%; inhibition of growth at 10 µM [26]: 18.1%; inhibition of growth at 10 µM [27]: 16.4%; inhibition of growth at 10 µM [28]: 37.7%; inhibition of growth at 10 µM [29]: 11.8%; inhibition of growth at 10 µM [30]: 28.3%; inhibition of growth at 10 µM [31]: 18.2%; inhibition of growth at 10 µM [32]: 12.7%; inhibition of growth at 10 µM [33]: < 10%; inhibition of growth at 10 µM [34]: 14%; inhibition of growth at 10 µM [35]: 31.4% |
